{"source": "ChEMBL document CHEMBL2086372", "about": "(ACS Med Chem Lett, 2012)", "key": {"Mus musculus [1]": {"test_system": "Mus musculus", "assay": "Effect on morphine-dependence in CD1 mouse assessed as decrease in naloxone-precipitated rearing at 0.05 mg/kg, ip administered chronically 15 mins prior to each morphine challenge relative to vehicle-treated control", "format": "functional, organism-based", "set-up": "dose 0.05 mg/kg", "outline": "(§1)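 Acquisition of morphine dependence in mice, tested with repeated ip dosing (racemate 0.05 mg/kg, enantiomers 0.025 mg/kg). Withdrawal was precipitated by naloxone. Scored signs were jumping frequency and somatic signs (rearing, forepaw tremors, teeth chatter). Groups were compared with vehicle and with the morphine group.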"}, "Mus musculus [2]": {"test_system": "Mus musculus", "assay": "Effect on morphine-dependence in CD1 mouse assessed as decrease in naloxone-precipitated jumping at 0.05 mg/kg, ip administered acutely 15 mins prior to naloxone challenge relative to vehicle-treated control", "format": "functional, organism-based", "set-up": "dose 0.05 mg/kg", "outline": "as §1, with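 “Expression” for “Acquisition”, “a single acute” for “repeated”, “dose” for “dosing”, “naloxone in control and morphine-treated mice.” for “naloxone.”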"}, "Mus musculus [3]": {"test_system": "Mus musculus", "assay": "Effect on morphine-dependence in CD1 mouse assessed as decrease in naloxone-precipitated teeth chatter at 0.05 mg/kg, ip administered chronically 15 mins prior to each morphine challenge relative to vehicle-treated control", "format": "functional, organism-based", "set-up": "dose 0.05 mg/kg", "outline": "as §1"}, "[4]": {"assay": "Aqueous solubility of the compound after 1 hr at pH 7.4", "format": "physicochemical", "conditions": "buffer, pH 7.4, 1 h"}, "Mus musculus [5]": {"test_system": "Mus musculus", "assay": "Antidepressant activity in CD1 mouse assessed as decrease in immobility time at 0.05 mg/kg, ip after 15 mins by forced swim test relative to vehicle-treated control", "format": "functional, organism-based", "set-up": "dose 0.05 mg/kg", "outline": "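Mouse forced swimming test with immobility time as the read-out. Single ip doses were 0.012, 0.025, 0.05, 0.2 or 0.5 mg/kg, with fluoxetine 20 mg/kg ip as reference. Results are compared against vehicle-treated mice and given as means ± SEMs of 8–9 animals.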"}, "Mus musculus [6]": {"test_system": "Mus musculus", "assay": "Effect on morphine-dependence in CD1 mouse assessed as decrease in naloxone-precipitated forepaw tremors at 0.05 mg/kg, ip administered acutely 15 mins prior to naloxone challenge relative to vehicle-treated control", "format": "functional, organism-based", "set-up": "dose 0.05 mg/kg", "outline": "as §1, with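 “Expression” for “Acquisition”, “a single acute” for “repeated”, “dose” for “dosing”, “naloxone in control and morphine-treated mice.” for “naloxone.”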"}, "[7]": {"assay": "Permeability of the compound at 10 uM after 4 hrs by PAMPA assay", "format": "ADME"}, "Mus musculus [8]": {"test_system": "Mus musculus", "assay": "Effect on morphine-dependence in CD1 mouse assessed as decrease in naloxone-precipitated rearing at 0.05 mg/kg, ip administered acutely 15 mins prior to naloxone challenge relative to vehicle-treated control", "format": "functional, organism-based", "set-up": "dose 0.05 mg/kg", "outline": "as §1, with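 “Expression” for “Acquisition”, “a single acute” for “repeated”, “dose” for “dosing”, “naloxone in control and morphine-treated mice.” for “naloxone.”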"}, "Mus musculus [9]": {"test_system": "Mus musculus", "assay": "Effect on morphine-dependence in CD1 mouse assessed as decrease in naloxone-precipitated forepaw tremors at 0.05 mg/kg, ip administered chronically 15 mins prior to each morphine challenge relative to vehicle-treated control", "format": "functional, organism-based", "set-up": "dose 0.05 mg/kg", "outline": "as §1"}, "[10]": {"target": "T1, 5-hydroxytryptamine receptor 1A (Homo sapiens, UniProt P08908)", "T1 sequence (P08908 whole entry)": "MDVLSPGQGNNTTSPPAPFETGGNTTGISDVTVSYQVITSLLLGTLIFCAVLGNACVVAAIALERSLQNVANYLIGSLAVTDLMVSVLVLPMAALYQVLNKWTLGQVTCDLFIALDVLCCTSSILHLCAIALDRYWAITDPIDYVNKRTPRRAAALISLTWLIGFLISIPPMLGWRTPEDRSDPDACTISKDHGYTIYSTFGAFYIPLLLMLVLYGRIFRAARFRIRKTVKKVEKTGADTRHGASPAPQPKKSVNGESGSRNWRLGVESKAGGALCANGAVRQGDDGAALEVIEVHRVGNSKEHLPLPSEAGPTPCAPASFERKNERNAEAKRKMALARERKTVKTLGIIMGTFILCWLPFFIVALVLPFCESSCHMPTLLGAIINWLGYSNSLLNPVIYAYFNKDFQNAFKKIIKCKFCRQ", "assay": "Displacement of [3H]8-OH-DPAT from human 5HT1A receptor expressed in HeLa cells after 30 mins", "format": "cell-based", "outline": "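pKi is derived from displacement of [3H]-8-OH-DPAT binding at human cloned 5-HT1A receptor. Values are means ± SEMs of 3–6 separate experiments.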"}, "Mus musculus [11]": {"test_system": "Mus musculus", "assay": "Effect on morphine-dependence in CD1 mouse assessed as decrease in naloxone-precipitated jumping at 0.05 mg/kg, ip administered chronically 15 mins prior to each morphine challenge relative to vehicle-treated control", "format": "functional, organism-based", "set-up": "dose 0.05 mg/kg", "outline": "as §1"}, "Mus musculus [12]": {"test_system": "Mus musculus", "assay": "Effect on morphine-dependence in CD1 mouse assessed as decrease in naloxone-precipitated teeth chatter at 0.05 mg/kg, ip administered acutely 15 mins prior to naloxone challenge relative to vehicle-treated control", "format": "functional, organism-based", "set-up": "dose 0.05 mg/kg", "outline": "as §1, with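 “Expression” for “Acquisition”, “a single acute” for “repeated”, “dose” for “dosing”, “naloxone in control and morphine-treated mice.” for “naloxone.”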"}, "[13]": {"target": "T2, Alpha-2C adrenergic receptor (Homo sapiens) (UniProt P18825)", "T2 sequence (whole entry)": "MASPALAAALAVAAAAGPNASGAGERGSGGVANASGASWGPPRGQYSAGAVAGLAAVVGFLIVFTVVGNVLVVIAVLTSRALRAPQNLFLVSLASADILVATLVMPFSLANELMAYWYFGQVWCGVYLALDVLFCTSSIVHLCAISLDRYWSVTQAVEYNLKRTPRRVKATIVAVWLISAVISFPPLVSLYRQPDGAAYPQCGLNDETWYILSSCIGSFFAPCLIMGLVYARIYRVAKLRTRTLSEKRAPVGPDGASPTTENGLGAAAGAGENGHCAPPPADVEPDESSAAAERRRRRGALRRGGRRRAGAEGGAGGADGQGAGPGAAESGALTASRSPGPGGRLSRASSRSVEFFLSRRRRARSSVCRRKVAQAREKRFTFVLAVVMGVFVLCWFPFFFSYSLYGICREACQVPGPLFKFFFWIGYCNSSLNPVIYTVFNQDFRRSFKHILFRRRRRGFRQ", "assay": "Agonist activity at human alpha2C adrenoceptor expressed in CHO cells assessed as extracellular acidification measured after 4 mins by cytosensor microphysiometric analysis relative to control", "format": "functional, cell-based", "outline": "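Binding and functional assays run on CHO cells expressing recombinant human α2-AR subtypes. Functional read-outs are agonist potency (pEC50) with intrinsic activity (ia), or antagonist pKb. Affinity is reported as pKi. Values are means ± SEMs of 3–6 separate experiments.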"}}, "note": "Active and inactive are the calls of the source. The rule behind the calls is not given here.", "data": [{"compound": "CC(Oc1ccccc1CC1CC1)C1=NCCN1", "note": "(racemic) [CYCLOMETHYLINE]", "values": [{"measurement": "Activity", "setting": "Mus musculus [1]", "result": "Active"}, {"measurement": "Activity", "setting": "Mus musculus [2]", "result": "Active"}, {"measurement": "Activity", "setting": "Mus musculus [3]", "result": "Active"}, {"measurement": "solubility", "setting": "[4]", "result": "soluble"}, {"measurement": "Activity", "setting": "Mus musculus [5]", "result": "Active"}, {"measurement": "Activity", "setting": "Mus musculus [6]", "result": "Active"}, {"measurement": "permeability", "setting": "[7]", "result": "permeable"}, {"measurement": "Activity", "setting": "Mus musculus [8]", "result": "Active"}, {"measurement": "Activity", "setting": "Mus musculus [9]", "result": "Active"}, {"measurement": "Ki", "setting": "[10]", "result": 10.5, "unit": "nM"}, {"measurement": "Activity", "setting": "Mus musculus [11]", "result": "Active"}, {"measurement": "Activity", "setting": "Mus musculus [12]", "result": "Active"}, {"measurement": "Intrinsic activity", "setting": "[13]", "result": 0.8}]}]}
